Results reported in ChEMBL document CHEMBL4689842, “EUbOPEN Chemogenomics Library wave 1” (2021).

System: HEK-293T
Experiment: Multiplex assay against HEK293T;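 for Population Tubulin-Different-Phenotype (%): share of the cells with healthy nuclei that show this phenotype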
Type: toxicity, cell-based
Details: human
In short: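 Live cells were stained at seeding with Hoechst33342, BioTracker Green Microtubule Cytoskeleton Dye, MitoTracker Red and Annexin V Alexa Fluor 680, then imaged on a CQ1 microscope at 37°C and 5% CO2 after compound addition. CellPathfinder machine-learning gating split cells into Hoechst high-intensity objects or normal cells. Normal cells were split into healthy, pyknosed or fragmented nuclei, and pyknosed cells into mitotic or apoptotic. Tubulin, mitochondrial-mass and membrane-permeability phenotypes are per cents of healthy-nucleus cells.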

[1] = 12 h, 1 µM, compound concentration 1 uM, replicate 1
[2] = 12 h, 1 µM, compound concentration 1 uM, replicate 2
[3] = 12 h, 10 µM, compound concentration 10 uM, replicate 1
[4] = 12 h, 10 µM, compound concentration 10 uM, replicate 2
[5] = 24 h, 1 µM, compound concentration 1 uM, replicate 1
[6] = 24 h, 1 µM, compound concentration 1 uM, replicate 2
[7] = 24 h, 10 µM, compound concentration 10 uM, replicate 1
[8] = 24 h, 10 µM, compound concentration 10 uM, replicate 2
[9] = 48 h, 1 µM, compound concentration 1 uM, replicate 1
[10] = 48 h, 1 µM, compound concentration 1 uM, replicate 2
[11] = 48 h, 10 µM, compound concentration 10 uM, replicate 1
[12] = 48 h, 10 µM, compound concentration 10 uM, replicate 2

CCCS(=O)(=O)c1nc(NC2CC2)cc(-c2ccc3c(ccn3C3CC(C)(C)NC(C)(C)C3)c2)n1
Population Apoptotic (%) [1]: 58%
Population Fragmented Nuclei (%) [1]: 8%
Population Healthy Nuclei (%) [1]: 37%
Population Hoechst High Intensity Objects (%) [1]: 13%
Population Membrane Permeable-Phenotype (%) [1]: 4%
Population Mitochondria Different-Phenotype (%) [1]: 86%
Population Mitotic Cells (%) [1]: 41%
Population Normal (%) [1]: 86%
Population Pyknosed Nuclei (%) [1]: 53%
Population Tubulin-Different-Phenotype (%) [1]: 80%
Total Cell Count [1]: 351
Population Apoptotic (%) [2]: 18%
Population Fragmented Nuclei (%) [2]: 11%
Population Healthy Nuclei (%) [2]: 24%
Population Hoechst High Intensity Objects (%) [2]: 7%
Population Membrane Permeable-Phenotype (%) [2]: 12%
Population Mitochondria Different-Phenotype (%) [2]: 51%
Population Mitotic Cells (%) [2]: 81%
Population Normal (%) [2]: 92%
Population Pyknosed Nuclei (%) [2]: 64%
Population Tubulin-Different-Phenotype (%) [2]: 45%
Total Cell Count [2]: 137
Population Apoptotic (%) [3]: 65%
Population Fragmented Nuclei (%) [3]: 63%
Population Healthy Nuclei (%) [3]: 3%
Population Hoechst High Intensity Objects (%) [3]: 9%
Population Membrane Permeable-Phenotype (%) [3]: 16%
Population Mitochondria Different-Phenotype (%) [3]: 16%
Population Mitotic Cells (%) [3]: 34%
Population Normal (%) [3]: 90%
Population Pyknosed Nuclei (%) [3]: 33%
Population Tubulin-Different-Phenotype (%) [3]: 16%
Total Cell Count [3]: 650
Population Apoptotic (%) [4]: 74%
Population Fragmented Nuclei (%) [4]: 24%
Population Healthy Nuclei (%) [4]: 1%
Population Hoechst High Intensity Objects (%) [4]: 10%
Population Membrane Permeable-Phenotype (%) [4]: 0%
Population Mitochondria Different-Phenotype (%) [4]: 100%
Population Mitotic Cells (%) [4]: 25%
Population Normal (%) [4]: 89%
Population Pyknosed Nuclei (%) [4]: 74%
Population Tubulin-Different-Phenotype (%) [4]: 100%
Total Cell Count [4]: 274
Population Apoptotic (%) [5]: 60%
Population Fragmented Nuclei (%) [5]: 10%
Population Healthy Nuclei (%) [5]: 37%
Population Hoechst High Intensity Objects (%) [5]: 14%
Population Membrane Permeable-Phenotype (%) [5]: 2%
Population Mitochondria Different-Phenotype (%) [5]: 79%
Population Mitotic Cells (%) [5]: 39%
Population Normal (%) [5]: 85%
Population Pyknosed Nuclei (%) [5]: 52%
Population Tubulin-Different-Phenotype (%) [5]: 80%
Total Cell Count [5]: 345
Population Apoptotic (%) [6]: 31%
Population Fragmented Nuclei (%) [6]: 11%
Population Healthy Nuclei (%) [6]: 34%
Population Hoechst High Intensity Objects (%) [6]: 7%
Population Membrane Permeable-Phenotype (%) [6]: 11%
Population Mitochondria Different-Phenotype (%) [6]: 66%
Population Mitotic Cells (%) [6]: 68%
Population Normal (%) [6]: 92%
Population Pyknosed Nuclei (%) [6]: 53%
Population Tubulin-Different-Phenotype (%) [6]: 71%
Total Cell Count [6]: 140
Population Apoptotic (%) [7]: 60%
Population Fragmented Nuclei (%) [7]: 63%
Population Healthy Nuclei (%) [7]: 3%
Population Hoechst High Intensity Objects (%) [7]: 11%
Population Membrane Permeable-Phenotype (%) [7]: 26%
Population Mitochondria Different-Phenotype (%) [7]: 5%
Population Mitotic Cells (%) [7]: 39%
Population Normal (%) [7]: 88%
Population Pyknosed Nuclei (%) [7]: 32%
Population Tubulin-Different-Phenotype (%) [7]: 10%
Total Cell Count [7]: 639
Population Apoptotic (%) [8]: 88%
Population Fragmented Nuclei (%) [8]: 29%
Population Healthy Nuclei (%) [8]: 4%
Population Hoechst High Intensity Objects (%) [8]: 10%
Population Membrane Permeable-Phenotype (%) [8]: 11%
Population Mitochondria Different-Phenotype (%) [8]: 33%
Population Mitotic Cells (%) [8]: 12%
Population Normal (%) [8]: 89%
Population Pyknosed Nuclei (%) [8]: 66%
Population Tubulin-Different-Phenotype (%) [8]: 88%
Total Cell Count [8]: 249
Population Apoptotic (%) [9]: 54%
Population Fragmented Nuclei (%) [9]: 15%
Population Healthy Nuclei (%) [9]: 47%
Population Hoechst High Intensity Objects (%) [9]: 17%
Population Membrane Permeable-Phenotype (%) [9]: 7%
Population Mitochondria Different-Phenotype (%) [9]: 58%
Population Mitotic Cells (%) [9]: 45%
Population Normal (%) [9]: 82%
Population Pyknosed Nuclei (%) [9]: 37%
Population Tubulin-Different-Phenotype (%) [9]: 79%
Total Cell Count [9]: 417
Population Apoptotic (%) [10]: 28%
Population Fragmented Nuclei (%) [10]: 9%
Population Healthy Nuclei (%) [10]: 61%
Population Hoechst High Intensity Objects (%) [10]: 5%
Population Membrane Permeable-Phenotype (%) [10]: 12%
Population Mitochondria Different-Phenotype (%) [10]: 32%
Population Mitotic Cells (%) [10]: 71%
Population Normal (%) [10]: 94%
Population Pyknosed Nuclei (%) [10]: 29%
Population Tubulin-Different-Phenotype (%) [10]: 64%
Total Cell Count [10]: 226
Population Apoptotic (%) [11]: 69%
Population Fragmented Nuclei (%) [11]: 67%
Population Healthy Nuclei (%) [11]: 3%
Population Hoechst High Intensity Objects (%) [11]: 11%
Population Membrane Permeable-Phenotype (%) [11]: 31%
Population Mitochondria Different-Phenotype (%) [11]: 0%
Population Mitotic Cells (%) [11]: 30%
Population Normal (%) [11]: 88%
Population Pyknosed Nuclei (%) [11]: 29%
Population Tubulin-Different-Phenotype (%) [11]: 0%
Total Cell Count [11]: 663
Population Apoptotic (%) [12]: 87%
Population Fragmented Nuclei (%) [12]: 36%
Population Healthy Nuclei (%) [12]: 19%
Population Hoechst High Intensity Objects (%) [12]: 9%
Population Membrane Permeable-Phenotype (%) [12]: 6%
Population Mitochondria Different-Phenotype (%) [12]: 65%
Population Mitotic Cells (%) [12]: 12%
Population Normal (%) [12]: 90%
Population Pyknosed Nuclei (%) [12]: 44%
Population Tubulin-Different-Phenotype (%) [12]: 93%
Total Cell Count [12]: 253
